From ChEMBL document CHEMBL1140649, “Design, synthesis, and preliminary biological evaluation of a novel triazole analogue of ceramide” (Bioorg Med Chem Lett, 2007)
Calls of active or inactive are those of the source. No cut-off for these calls is given here.

Assays:
Format in all cases: functional, cell-based
Settings in all cases: Homo sapiens
[1] = test system: HCT-116; assay: Cytotoxicity against HCT116 cells assessed as cell survival by SRB assay
[2] = test system: K562; assay: Cytotoxicity against K562 cells assessed as cell survival by MTT assay
Method in brief: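 Suspension leukemia cells seeded, 24 h, then 48 h treatment with compounds diluted from ethanol stock into medium. MTT added (final 500 µg/ml), 3 h at 37 °C. Medium removed, formazan dissolved in DMSO, absorbance at 570 nm. Survival relative to solvent-treated controls; EC50 (concentration giving 50% survival) by non-linear regression; minimum of three experiments.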

[3] = test system: NCI-H358; assay: Cytotoxicity against NCI-H358 cells assessed as cell survival by SRB assay
[4] = test system: K562; assay: Induction of apoptosis in K562 cells assessed as DNA fragmentation after 18 hrs by agarose gel electrophoresis
Method in brief: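 Cells in 100-mm dishes exposed to various concentrations for 18 h. Lysed in 50 mM Tris-HCl pH 7.5, 20 mM EDTA, 1% NP-40 for 5 min at 4 °C. SDS added (final 1%) for 1 h at 56 °C, then proteinase K (final 2.5 µg/µl) for 2 h at 37 °C. DNA precipitated with ammonium acetate (final 5 M) and ethanol. 5 µg run on 2% agarose gel.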

For `CCCCCCCCCCCCCC[C@@H](O)[C@@H](O)[C@H](CO)n1cc(CCC)nn1`, the EC50 [1] was 13.9 µM, the EC50 [2] was 14.9 µM and the EC50 [3] was 13.2 µM.

`CCCCCCCCCCCCCC[C@@H](O)[C@@H](O)[C@H](CO)n1cc(CCCCCC)nn1` was tested, and the EC50 [1] was 12 µM, the EC50 [2] was 12.6 µM and the EC50 [3] was 13.7 µM.

With `CCCCCCCCCCCCC/C=C/[C@@H](O)[C@H](CO)n1cc(CCCCCCCCCCCCC)nn1` the EC50 [1] was over 50 µM, the EC50 [2] was over 50 µM and the EC50 [3] was over 50 µM.

`CCCCCCCCCCCCC/C=C/[C@@H](O)[C@H](CO)NC(C)=O` was tested, and the EC50 [1] was 24.5 µM, the EC50 [2] was 35.1 µM and the EC50 [3] was 19.6 µM.

In the case of `CCCCCCCCCCCCCC[C@@H](O)[C@@H](O)[C@H](CO)n1cc(CCCC)nn1`, the EC50 [1] is reported as 12.9 µM, the EC50 [2] is reported as 14.5 µM and the Activity [4] is reported as “Active”. The EC50 [3] was 12.9 µM.

`CCCCCCCCCCCCCCCCCCCCCCCCc1cn([C@@H](CO)[C@H](O)[C@H](O)CCCCCCCCCCCCCC)nn1` was tested, and the EC50 [1] was over 50 µM, the EC50 [2] was over 50 µM and the EC50 [3] was over 50 µM.

In the case of `CCCCCCCCCCCCC/C=C/[C@@H](O)[C@H](CO)n1cc(CCCC)nn1`, the EC50 [1] is reported as 12.9 µM, the EC50 [2] is reported as 12.3 µM and the Activity [4] is reported as “Active”. It also gave an EC50 [3] of 13.6 µM.

`CCCCCCCCCCCCCC[C@@H](O)[C@@H](O)[C@H](CO)n1cc(CCCCCCCCCCCCC)nn1` showed an EC50 [1] of over 50 µM, an EC50 [2] of over 50 µM and an EC50 [3] of over 50 µM.

Compound `CCCCCCCCCCCCC/C=C/[C@@H](O)[C@H](CO)n1cc(CCC)nn1` has an EC50 [1] of 16 µM, an EC50 [2] of 13 µM and an EC50 [3] of 15.7 µM.

`CCCCCCCCCCCCC/C=C/[C@@H](O)[C@H](CO)n1cc(CCCCCC)nn1` showed an EC50 [1] of 12.5 µM, an EC50 [2] of 8.2 µM and an EC50 [3] of 12.8 µM.

With `CCCCCCCCCCCCC/C=C/[C@@H](O)[C@H](CO)n1cc(CCCCCCCCCCCCCCCCCCCCCCCC)nn1` the EC50 [1] was over 50 µM, the EC50 [2] was over 50 µM and the EC50 [3] was over 50 µM.
